Laboratory results taken from paper PMC9298613 (Journal of Food and Drug Analysis, 2018).
Values belong to the molecule of their own block, whether it stands above or below them.

Experiments:
[1] = Pharmacokinetics of APZ in rat plasma; type: in vivo, Wistar rats
[2] = test system: CYP3A2; test: Western blot of hepatic CYP3A2 protein expression; type: in vivo, Wistar rats; details: for Reduction of CYP3A2 protein: rat received SA, compared with rats received APZ alone
Method in brief: (§1)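 Wistar rats (190–210 g, n = 6/group), food withheld 12 h beforehand. Antipsychotic test compound 3 mg/kg p.o. once on day 15 or daily for 15 days; controls given oral saline for 15 days. After ether euthanasia, liver excised. 25 μg hepatic protein run on 10% SDS gel, transferred to PVDF, primary antibody overnight at 4 °C, HRP secondary 60 min. Chemiluminescence, densitometry, β-actin also probed. Mean ± SD, ANOVA/Dunnett.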

[3] = test system: CYP2D6; test: Western blot of hepatic CYP2D6 protein expression; type: in vivo, Wistar rats; details: for Reduction of CYP2D6 protein: rat received SA, compared with rats received APZ alone
Method in brief: as §1

[4] = test system: CYP3A2 and CYP2D6; test: Hepatic CYP3A2 and CYP2D6 protein expression, summary statements; type: in vivo, Wistar rats; details: APZ after single or multiple dosing
Method in brief: as §1

[5] = at steady state; cited from earlier work
[6] = APZ 3 mg/kg p.o. daily for 15 days (multiple doses), with or without SA 20 mg/kg p.o. for 15 days, mean ± SD, n = 6
[7] = Wistar, rat, plasma, po, 3 mg/kg
[8] = multiple dose of APZ 3 mg/kg p.o. 15 days, compared to normal controls, p < 0.05
[9] = single dose of APZ 3 mg/kg p.o., liver, compared with normal controls, p <0.05
[10] = administration of SA, in contrast to rats treated with multiple doses of APZ, p <0.05
[11] = animals treated with SA for 15 days, compared to rats treated with a single dose of APZ

Structure (SMILES): O=C1CCc2ccc(OCCCCN3CCN(c4cccc(Cl)c4Cl)CC3)cc2N1 [APZ, 7-[4-[4-(2,3-dichlorophenyl)-1-piperazinyl]butoxy]-3,4-dihydrocarbostyril]
AUMC 0-∞ [1, 6]: 3443.83 ± 234.17 ng/ml × h^^2 | CL [1, 6]: 2.28 ± 0.09 mL/h/kg | Ke [1, 6]: 0.04 ± 0.005 h⁻¹ | Vd [1, 6]: 0.06501 ± 0.00653 L/kg | Tmax [1, 7]: 8 h | k el [1, 7]: 1.11e-05 s⁻¹ | AUC(0-t) ([1]; Wistar, rat, plasma, po, 3 mg/kg, AUC 0-t, APZ 3 mg/kg p.o. daily for 15 days (multiple doses), with or without SA 20 mg/kg p.o. for 15 days, mean ± SD, n = 6): 122 ± 3.45 ng·h/mL | AUC(0-inf) ([1]; Wistar, rat, plasma, po, 3 mg/kg, AUC 0-∞, APZ 3 mg/kg p.o. daily for 15 days (multiple doses), with or without SA 20 mg/kg p.o. for 15 days, mean ± SD, n = 6): 132 ± 4.85 ng·h/mL | Cmax ([1]; Wistar, rat, plasma, po, 3 mg/kg, Cmax, APZ 3 mg/kg p.o. daily for 15 days (multiple doses), with or without SA 20 mg/kg p.o. for 15 days, mean ± SD, n = 6): 7.08 ± 0.89 ng/mL | MRT inf ([1]; Wistar, rat, plasma, po, 3 mg/kg, MRT 0-∞, APZ 3 mg/kg p.o. daily for 15 days (multiple doses), with or without SA 20 mg/kg p.o. for 15 days, mean ± SD, n = 6): 26.1 ± 1.01 h | half-life ([1]; Wistar, rat, plasma, po, 3 mg/kg, T1/2, APZ 3 mg/kg p.o. daily for 15 days (multiple doses), with or without SA 20 mg/kg p.o. for 15 days, mean ± SD, n = 6): 19.8 ± 2.52 h | Enhancement in liver expression of CYP3A2 [2, 8]: 135.29% | Enhancement in CYP3A2 protein expression [2, 9]: 90% | Enhancement in liver expression of CYP2D6 [3, 8]: 91.17% | Increase in CYP2D6 expression [3, 9]: 82% | Increases in CYP3A2 and CYP2D6 expressions in hepatic tissues [4]: 2–3 folds | APZ converted to the major metabolite DAPZ [5]: about 40%

Change in T1/2 of APZ on co-administration of SA (in words) ([1]; APZ single dose, SA 20 mg/kg p.o. for 15 days, compared with APZ alone): without a significant change | Reduction in hepatic expression of CYP3A2 [2, 10]: 54.68% | Reduction of CYP3A2 hepatic protein [2, 11]: 31.57% | Reduction of CYP3A2 protein ([2]; multiple dose study, p <0.05): 73.75% | Reduction of CYP3A2 protein ([2]; single dose study, p <0.05): 50.52% | Reduction in hepatic expression of CYP2D6 [3, 10]: 65.76% | Reduction of CYP2D6 hepatic protein [3, 11]: 34.06% | Reduction of CYP2D6 protein ([3]; multiple dose study, p <0.05): 71.15% | Reduction of CYP2D6 protein ([3]; single dose study, p <0.05): 53.84%
Structure (SMILES): COc1cc(C=CC(=O)O)cc(OC)c1O [SA, 3,5-dimethoxy-4-hydroxycinnamic acid]
